Drawing on ChEMBL document CHEMBL4257446, “Synthesis and biological evaluation of chalcone-linked pyrazolo[1,5-a]pyrimidines as potential anticancer agents” (Medchemcomm, 2017), this text covers IC50 and Activity for three compounds.

Active and inactive are the calls of the source. No cut-off for these calls is given here.

One data set deals with MDA-MB-231. The data set is described as follows: Antiproliferative activity against human MDA-MB-231 cells after 24 hrs by MTT assay. The format is functional, cell-based. The settings on record: MDA-MB-231, 24 h. In short, it runs like this: (§1)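 Cells exposed to a range of compound concentrations; viability read by MTT assay. IC50 (concentration giving 50% growth inhibition) calculated and reported as mean ± S.D. of three independent experiments, each run in triplicate.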
(Formazan colour is commonly taken as a measure of viable cells.)

The test system of data set [1] is A549. The data set is described as follows: Antiproliferative activity against human A549 cells after 24 hrs by MTT assay. The settings on record: A549, 24 h. The format is functional, cell-based. In short, it runs like this:
as §1

Another data set has as its system DU-145. Description: Antiproliferative activity against human DU145 cells after 24 hrs by MTT assay. The format is functional, cell-based. The settings on record: DU-145, 24 h. The gist of the method: as §1
For data set [2], the system named is HEK293. The data set is described as follows: Antiproliferative activity against HEK293 cells after 24 hrs by MTT assay. The format is cell-based. As to conditions: Homo sapiens, HEK293, 24 h.
The test system of data set [3] is A549. Description: Cell cycle arrest in human A549 cells assessed as accumulation of cells at G2/M phase at 2 uM after 24 hrs by propidium iodide staining-based flow cytometric analysis (reference value: 20.4%). Type of data set: functional. (In general: A flow cytometer gives signals particle by particle.)
The test system of data set [4] is HEK293. Description: Cell cycle arrest in HEK293 cells after 24 hrs by propidium iodide staining-based flow cytometric analysis. As to conditions: human, hek293, 24 h.
Data set [5] relates to A549. Description: Decrease in STAT3 protein expression in human A549 cells in STAT3 levels at 2 uM after 24 hrs by Western blot analysis. Type of data set: functional, cell-based. In short, it runs like this: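 A549 cells exposed at 2 μM final concentration and collected 24 h later. Total protein lysate extracted and immunoblotted with antibodies against the EGFR/STAT3 pathway proteins. Erlotinib-treated cells were the positive control and untreated cells the negative control.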
For orientation: Immunoblotting shows a protein as a band on a membrane.

For data set [6], the system named is A549. Description: Induction of apoptosis in human A549 cells assessed as increase in p53 levels at 2 uM after 24 hrs by Western blot analysis. The format is functional, cell-based. In short, it runs like this:
(§2)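 A549 cells given 2 μM final concentration for 24 h. Total lysate probed by western blot for apoptosis-related proteins (Bax, p53, p21, caspase-3, Bcl2). Erlotinib served as positive control and untreated cells as negative control.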

Data set [7] relates to A549. The data set is described as follows: Induction of apoptosis in human A549 cells assessed as increase in p21 levels at 2 uM after 24 hrs by Western blot analysis. Type of data set: functional, cell-based. The gist of the method:
as §2

In data set [8] the test system is A549. The data set is described as follows: Induction of apoptosis in human A549 cells assessed as increase in Bax levels at 2 uM after 24 hrs by Western blot analysis. Type of data set: functional, cell-based. In short, it runs like this:
as §2

Data set [9] relates to A549. Description: Induction of apoptosis in human A549 cells assessed as decrease in Bcl2 levels at 2 uM after 24 hrs by Western blot analysis. The format is functional, cell-based. The gist of the method:
as §2

Data set [10] deals with HEK293. Description: Induction of apoptosis in HEK293 cells assessed as effect on p21 levels after 24 hrs by Western blot analysis. Type of data set: cell-based. As to conditions: human, hek293, 24 h.
For data set [11], the system named is HEK293. Description: Induction of apoptosis in HEK293 cells assessed as effect on p53 levels after 24 hrs by Western blot analysis. The format is cell-based. The settings on record: human, hek293, 24 h.
The subject of data set [12] is HEK293. The data set is described as follows: Induction of apoptosis in HEK293 cells assessed as effect on Bax levels after 24 hrs by Western blot analysis. The format is cell-based. The settings on record: human, hek293, 24 h.
For data set [13], the system named is HEK293. Description: Induction of apoptosis in HEK293 cells assessed as effect on Bcl2 levels after 24 hrs by Western blot analysis. The format is cell-based. The settings on record: human, hek293, 24 h.
Data set [14] relates to A549. The data set is described as follows: Induction of apoptosis in human A549 cells assessed as decrease in pro-caspase-9 levels at 2 uM after 24 hrs by Western blot analysis. Type of data set: functional, cell-based.

As to `COc1ccc(C(=O)/C=C/c2cc(-c3ccc(OC)cc3)n3nc(-c4ccccc4)cc3n2)cc1`, the IC50 with MDA-MB-231 amounted to 6.3 µM; in the data set on A549 [1], 2.9 µM; in the data set on DU-145 it was 8.5 µM; with HEK293 [2] it was 36.1 µM. Further, the Activity is given as 29.6% with A549 [3]; “Non-Toxic” with HEK293 [4]; “Non-Toxic” in the data set on HEK293 [10]; “Non-Toxic” with HEK293 [11]; “Non-Toxic” in the data set with HEK293 [12]; “Non-Toxic” in the data set on HEK293 [13]. Besides, the outcome with A549 [5], in the data set with A549 [6], in the data set with A549 [7], with A549 [8], with A549 [9] and in the data set with A549 [14] was Active.
`COc1ccc(C(=O)/C=C/c2cc(-c3ccc(OC)c(OC)c3)n3nc(-c4ccccc4)cc3n2)cc1OC`: the IC50 amounted to 2.6 µM in the data set with MDA-MB-231, 3.9 µM with A549 [1], 7.2 µM in the data set with DU-145 and 32.5 µM with HEK293 [2]. Further, the Activity is listed as 29.5% with A549 [3]; “Non-Toxic” in the data set with HEK293 [4]; “Non-Toxic” in the data set with HEK293 [10]; “Non-Toxic” in the data set with HEK293 [11]; “Non-Toxic” in the data set on HEK293 [12]; “Non-Toxic” in the data set on HEK293 [13]. For the same compound, the result with A549 [5], in the data set with A549 [6], in the data set on A549 [7], with A549 [8], in the data set with A549 [9] and in the data set with A549 [14] was Active.
For `COc1ccc(-c2cc(/C=C/C(=O)c3cc(OC)c(OC)c(OC)c3)nc3cc(-c4ccccc4)nn23)cc1OC`, the IC50 with MDA-MB-231 was 4.7 µM; with A549 [1], 7.2 µM; in the data set on DU-145, 8.3 µM; in the data set with HEK293 [2] it was 35 µM. Besides, the Activity with A549 [3] is listed as 33.11%; in the data set with HEK293 [4], “Non-Toxic”; in the data set with HEK293 [10], “Non-Toxic”; in the data set on HEK293 [11], “Non-Toxic”; in the data set with HEK293 [12], “Non-Toxic”; in the data set on HEK293 [13], “Non-Toxic”. In addition, the result in the data set with A549 [5], in the data set with A549 [6], with A549 [7], in the data set with A549 [8], in the data set on A549 [9] and in the data set on A549 [14] was Active.

Usually IC50 stands for the concentration that gives 50% inhibition.
